In ChEMBL document CHEMBL2375304, “Synthesis and anticancer activity of novel 2-pyridyl hexahyrocyclooctathieno[2,3-d]pyrimidine derivatives” (2013):

How the values were obtained:
Assay type in all cases: functional
MDA-MB-468 = experiment: Growth inhibition of human MDA-MB-468 cells after 48 hrs by Sulforhodamine B assay; conditions: MDA-MB-468, 48 h
Outline: (§1)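 Cells were preincubated 24 h at 37 °C, 5% CO2, and a time-zero plate was TCA-fixed. Five concentrations were made by serial dilution from a DMSO stock (400-fold the top concentration) and incubated 48 h. Adherent cells were fixed with 10% final TCA and suspension cells with 16%. Plates were stained with 0.4% SRB and read at 515 nm. GI50 is the concentration giving 50% reduction in net protein increase versus control.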

BT-549 = experiment: Growth inhibition of human BT549 cells after 48 hrs by Sulforhodamine B assay; conditions: BT-549, 48 h
Outline: (§2)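 Five-concentration SRB assay using 10-fold or ½-log serial dilutions from a DMSO stock. Exposure is 48 h at 37 °C in 5% CO2 after 24 h preincubation. TCA fixation is followed by SRB staining and a reading at 515 nm. Percentage growth is computed from time-zero, control and treated absorbances. GI50 is the concentration where [(Ti−Tz)/(C−Tz)]×100 = 50, read from the plot against log concentration.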

Hs-578T = experiment: Growth inhibition of human Hs578T cells after 48 hrs by Sulforhodamine B assay; outline: as §2
MCF7 = experiment: Growth inhibition of human MCF7 cells after 48 hrs by Sulforhodamine B assay; conditions: MCF7, 48 h; outline: as §2
DU-145 = experiment: Growth inhibition of human DU145 cells after 48 hrs by Sulforhodamine B assay; conditions: DU-145, 48 h; outline: as §2
A498 = experiment: Growth inhibition of human A498 cells after 48 hrs by Sulforhodamine B assay; conditions: A498, 48 h; outline: as §2
OVCAR-8 = experiment: Growth inhibition of human OVCAR8 cells after 48 hrs by Sulforhodamine B assay; conditions: OVCAR-8, 48 h; outline: as §1
SK-MEL-5 = experiment: Growth inhibition of human SK-MEL-5 cells after 48 hrs by Sulforhodamine B assay; conditions: SK-MEL-5, 48 h; outline: as §1
SNB-75 [1] = experiment: Growth inhibition of human SNB75 cells after 48 hrs by Sulforhodamine B assay; conditions: SNB-75, 48 h; outline: as §1
SW-620 = experiment: Growth inhibition of human SW620 cells after 48 hrs by Sulforhodamine B assay; conditions: SW-620, 48 h; outline: as §1
HT-29 [2] = experiment: Growth inhibition of human HT-29 cells after 48 hrs by Sulforhodamine B assay; conditions: HT-29, 48 h; outline: as §2
[3] = Growth inhibition of human HCC2998 cells after 48 hrs by Sulforhodamine B assay; conditions: HCC 2998, 48 h; outline: as §2
NCI-H460 = experiment: Growth inhibition of human NCI-H460 cells after 48 hrs by Sulforhodamine B assay; conditions: NCI-H460, 48 h; outline: as §1
HOP-92 = experiment: Growth inhibition of human HOP92 cells after 48 hrs by Sulforhodamine B assay; conditions: HOP-92, 48 h; outline: as §2
NCI-H226 = experiment: Growth inhibition of human NCI-H226 cells after 48 hrs by Sulforhodamine B assay; conditions: NCI-H226, 48 h; outline: as §1
MOLT-4 [4] = experiment: Growth inhibition of human MOLT4 cells after 48 hrs by Sulforhodamine B assay; conditions: MOLT-4, 48 h; outline: as §1
CCRF-CEM = experiment: Growth inhibition of human CCRF-CEM cells after 48 hrs by Sulforhodamine B assay; outline: as §2
M14 = experiment: Growth inhibition of human M14 cells at 10^-5 M after 48 hrs by Sulforhodamine B assay relative to control; conditions: M14, 48 h, read-out: GI
Outline: (§3)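 Single-dose screen at 10⁻⁵ M. Cells are preincubated 24 h at 37 °C in 5% CO2, then exposed to the compound, diluted from a DMSO stock into medium with gentamicin, for 48 h. Adherent cells are fixed with cold TCA (final 10%) and suspension cells with TCA (final 16%). Cells are stained with 0.4% SRB in 1% acetic acid and bound dye is read at 515 nm. Percent growth inhibition is taken against control wells and time-zero plates.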

U-251 = experiment: Growth inhibition of human U251 cells at 10^-5 M after 48 hrs by Sulforhodamine B assay relative to control; conditions: U-251, 48 h, read-out: GI
Outline: (§4)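 Single-dose stage: compound tested at 10⁻⁵ M in the 49-cell-line panel. Cells grew 24 h at 37 °C, 5% CO₂ before drug addition. Drug stock was in DMSO at 400-fold, diluted in medium with gentamicin. After 48 h exposure, adherent cells were fixed with cold TCA (10% final) and stained with 0.4% SRB in 1% acetic acid. Dye was solubilized in 10 mM Tris, read at 515 nm. Growth percentage was taken relative to untreated control and time-zero plates.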

SNB-75 [5] = experiment: Growth inhibition of human SNB75 cells at 10^-5 M after 48 hrs by Sulforhodamine B assay relative to control; conditions: SNB-75, 48 h, read-out: GI
Outline: (§5)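 Single-dose primary screen at 10⁻⁵ M across 49 lines. Cells were plated 24 h beforehand, with a TCA-fixed time-zero plate, then exposed 48 h at 37 °C, 5% CO2. Cells were fixed with cold TCA, stained with SRB and read at 515 nm. Percent growth was calculated against time-zero and untreated-control absorbances.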

SF-539 = experiment: Growth inhibition of human SF539 cells at 10^-5 M after 48 hrs by Sulforhodamine B assay relative to control; conditions: SF-539, 48 h, read-out: GI; outline: as §5
HT-29 [6] = experiment: Growth inhibition of human HT-29 cells at 10^-5 M after 48 hrs by Sulforhodamine B assay relative to control; conditions: HT-29, 48 h, read-out: GI; outline: as §3
HCT-15 = experiment: Growth inhibition of human HCT15 cells at 10^-5 M after 48 hrs by Sulforhodamine B assay relative to control; conditions: HCT-15, 48 h, read-out: GI; outline: as §3
HOP-62 = experiment: Growth inhibition of human HOP62 cells at 10^-5 M after 48 hrs by Sulforhodamine B assay relative to control; conditions: HOP-62, 48 h, read-out: GI; outline: as §3
A549 = experiment: Growth inhibition of human A549/ATCC cells at 10^-5 M after 48 hrs by Sulforhodamine B assay relative to control; conditions: A549, 48 h, read-out: GI; outline: as §3
MOLT-4 [7] = experiment: Growth inhibition of human MOLT4 cells at 10^-5 M after 48 hrs by Sulforhodamine B assay relative to control; conditions: MOLT-4, 48 h, read-out: GI; outline: as §5
ACHN = experiment: Growth inhibition of human ACHN cells at 10^-5 M after 48 hrs by Sulforhodamine B assay relative to control; conditions: read-out: GI; outline: as §3
[8] = Growth inhibition of human NCI-ADR-RES cells at 10^-5 M after 48 hrs by Sulforhodamine B assay relative to control; conditions: read-out: GI; outline: as §5
OVCAR-3 = experiment: Growth inhibition of human OVCAR3 cells at 10^-5 M after 48 hrs by Sulforhodamine B assay relative to control; conditions: OVCAR-3, 48 h, read-out: GI; outline: as §5
UACC-62 = experiment: Growth inhibition of human UACC62 cells at 10^-5 M after 48 hrs by Sulforhodamine B assay relative to control; conditions: UACC-62, 48 h, read-out: GI; outline: as §4

Row | SMILES | GI50 (MDA-MB-468) [µM] | GI50 (BT-549) [µM] | GI50 (Hs-578T) [µM] | GI50 (MCF7) [µM] | GI50 (DU-145) [µM] | GI50 (A498) [µM] | GI50 (OVCAR-8) [µM] | inhibition of growth at 10 µM (M14) [%] | inhibition of growth at 10 µM (U-251) [%] | inhibition of growth at 10 µM (SNB-75 [5]) [%] | inhibition of growth at 10 µM (SF-539) [%] | inhibition of growth at 10 µM (HT-29 [6]) [%] | inhibition of growth at 10 µM (HCT-15) [%] | inhibition of growth at 10 µM (HOP-62) [%] | inhibition of growth at 10 µM (A549) [%] | inhibition of growth at 10 µM (MOLT-4 [7]) [%] | inhibition of growth at 10 µM (ACHN) [%] | inhibition of growth at 10 µM [8] [%] | inhibition of growth at 10 µM (OVCAR-3) [%] | inhibition of growth at 10 µM (UACC-62) [%] | further results
1 | O=c1[nH]c(-c2ccncc2)nc2sc3c(c12)CCCCCC3 | > 100 | > 100 | > 100 | > 100 | > 100 | > 100 | > 100 | – | – | – | – | – | – | – | – | – | – | – | – | – | GI50 (SK-MEL-5): > 100 µM; GI50 (SNB-75 [1]): 2.69 µM; GI50 (SW-620): > 100 µM; GI50 (HT-29 [2]): > 100 µM; GI50 [3]: > 100 µM; GI50 (NCI-H460): > 100 µM; GI50 (HOP-92): > 100 µM; GI50 (NCI-H226): > 100 µM; GI50 (MOLT-4 [4]): > 100 µM; GI50 (CCRF-CEM): > 100 µM
2 | c1ccc(N2CCN(c3nc(-c4ccccn4)nc4sc5c(c34)CCCCCC5)CC2)cc1 | – | – | – | – | – | – | – | 27.1 | 37.1 | 9.19 | 12.6 | 42 | 41.4 | 36.2 | 68.2 | 47.9 | 56.1 | 57.5 | 27 | 41.2 | –
3 | c1ccc(-c2nc(N3CCOCC3)c3c4c(sc3n2)CCCCCC4)nc1 | 4.17 | 4.37 | 3.39 | 3.02 | 6.92 | 1.66 | 5.13 | – | – | – | – | – | – | – | – | – | – | – | – | – | GI50 (SK-MEL-5): 2 µM; GI50 (SNB-75 [1]): 7.08 µM; GI50 (SW-620): 8.91 µM; GI50 (HT-29 [2]): 6.03 µM; GI50 [3]: 6.92 µM; GI50 (NCI-H460): 5.89 µM; GI50 (HOP-92): 0.617 µM; GI50 (NCI-H226): 5.01 µM; GI50 (MOLT-4 [4]): 3.8 µM; GI50 (CCRF-CEM): 3.55 µM
4 | COc1ccc(N2CCN(c3nc(-c4ccncc4)nc4sc5c(c34)CCCCCC5)CC2)cc1 | – | – | – | – | – | – | – | -0.58 | 15.8 | -13.7 | 7.87 | 23.4 | 17.7 | 0.29 | – | 16.1 | 19.9 | 9.28 | 9.75 | 36.9 | –
5 | c1ccc(N2CCN(c3nc(-c4ccncc4)nc4sc5c(c34)CCCCCC5)CC2)cc1 | – | – | – | – | – | – | – | -8.43 | 0.24 | -23.8 | 1.14 | 12.8 | 2.1 | -5.44 | -0.56 | 4.82 | 7.05 | 5.34 | 7.59 | 5.59 | –
6 | CN1CCN(c2nc(-c3ccccn3)nc3sc4c(c23)CCCCCC4)CC1 | – | – | – | – | – | – | – | 6.12 | 8.31 | 14.4 | 37.4 | 5.9 | 2.35 | -3.13 | 22.6 | 7.6 | 4.94 | 22.7 | -5.6 | 9.41 | –
